Test results as given in paper PMC12123436 (RSC Chemical Biology, 2025).

Experiments:
[1] = system: U87-MG cells; assay: MTT; assay type: cell-based, human; conditions: for IC50: read-out: IC50,dark, 4 h incubation in dark, dark 20 min, then 16 h dark
How it was run: (§1)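 In an MTT assay, cells were incubated with test compound in the dark for 4 h. They were then kept dark or irradiated at 450 nm (10 mW cm−2) for 20 min, and held a further 16 h in the dark. IC50 values were obtained under dark and light conditions, and the phototoxicity index was taken as IC50,dark/IC50,light.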

[2] = system: MCF-7 cells; assay: MTT; assay type: cell-based; conditions: for IC50: read-out: IC50,dark, 4 h incubation in dark, dark 20 min, then 16 h dark
How it was run: as §1

[3] = system: HEK293 cells; assay: MTT; assay type: cell-based; conditions: for IC50: read-out: IC50,dark, 4 h incubation in dark, dark 20 min, then 16 h dark
How it was run: as §1

[4] = Photophysical; assay type: physicochemical; conditions: for λem: λex = 350 nm; for τo: λex = 375 nm
[5] = Singlet oxygen quantum yield with 1,3-diphenylisobenzofuran as scavenger; assay type: physicochemical; conditions: aerated CH3CN, 298 K, λex = 450 nm
[6] = Emission response upon photoirradiation at 450 nm; assay type: physicochemical; conditions: for Emission lifetime τ after photoirradiation / λem after photoirradiation: 10 μM, aerated PBS/DMSO (9:1), 450 nm (10 mW cm−2) 20 min; for λem after photoirradiation: λex = 350 nm
How it was run: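 Test compound (10 μM) in aerated PBS/DMSO (9:1, v/v) was irradiated at 450 nm (10 mW cm−2) for 20 min at 298 K. Photoproducts were followed by RP-HPLC and identified by ESI-MS. Emission was recorded before and after irradiation (λex 350 nm), and I/Io was taken as the ratio of these intensities. Lifetimes were measured at emission maxima (λex 375 nm).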

[7] = Phosphorogenic response towards BCN-OH; assay type: physicochemical; conditions: 10 μM, BCN-OH 500 μM, aerated PBS/DMSO (9:1), dark 16 h; for λem after incubation with BCN-OH: λex = 350 nm
How it was run: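 Test compound (10 μM) was incubated with excess BCN-OH (500 μM) in aerated PBS/DMSO (9:1, v/v) at 298 K in the dark for 16 h. Emission was recorded with λex 350 nm, and I/Io was taken as intensity with versus without BCN-OH. Lifetimes were measured at emission maxima (λex 375 nm).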

[8] = system: U87-MG cells; assay: Cellular uptake by ICP-MS; assay type: cell-based, human; conditions: 5 µM, 4 h, 37°C
[9] = system: MCF-7 cells; assay: Cellular uptake by ICP-MS; assay type: cell-based; conditions: 5 µM, 4 h, 37°C
[10] = system: HEK293 cells; assay: Cellular uptake by ICP-MS; assay type: cell-based; conditions: 5 µM, 4 h, 37°C
[11] = system: U87-MG cells; assay: Annexin V/propidium iodide flow cytometry; assay type: cell-based, human; conditions: 1 μM, 4 h, photoirradiation at 450 nm (10 mW cm−2) 20 min
How it was run: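 Cells were pretreated with test compound (1 μM, 4 h), then kept unirradiated or continuously irradiated at 450 nm (10 mW cm−2) for 20 min. They were stained for 15 min with Alexa Fluor 647–Annexin V (λex 638 nm) and propidium iodide (100 μg mL−1 stock; λex 561 nm). Analysis was by flow cytometry.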

[12] = system: U87-MG cells; assay: Cellular uptake mechanism studies; assay type: cell-based, human; conditions: 20 µM, 1 h
[13] = system: U87-MG cells; assay: Cell death mechanism studies by LSCM; assay type: cell-based, human; conditions: 5 μM, 4 h
How it was run: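 For mitochondrial membrane potential, live cells were pretreated with test compound (5 μM, 4 h), then left unirradiated or irradiated at 450 nm (10 mW cm−2) for 20 min. They were stained with rhodamine 123 (5 μM, 15 min) and imaged by confocal microscopy (λex 488 nm, λem 500–550 nm).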

[14] = potassium phosphate buffer (50 mM, pH 7.4)/CH3CN (1:1), 298 K
[15] = + RGD peptide pretreatment (50 µM, 30 min)

Row | Substance | PI (IC50,dark/IC50,light) [1] | IC50 [1] | PI (IC50,dark/IC50,light) [2] | IC50 [2] | λem ([4]; CH3CN, 298 K) | τo ([4]; CH3CN, 298 K) | τo ([4]; EtOH/MeOH (4:1) glass, 77 K) | Φem [4, 14] | λem [4, 14] | τo [4, 14] | 1O2 quantum yield (ΦΔ) [5] | PI (IC50,dark/IC50,light) [3] | IC50 [3] | Emission lifetime τ after photoirradiation [6] | λem after photoirradiation [6] | Emission lifetime τ after incubation with BCN-OH [7] | λem after incubation with BCN-OH [7] | other results
1 | [Ir(pqe)2(bpy-CONH-S-Tz-Cl)](PF6) [complex 1] | – | – | – | – | 632 nm | 0.68 μs | 4.25 μs | 0.002 | 650 nm | 0.23 μs | 0.55 | – | – | – | – | – | – | –
2 | [Ir(pqe)2(bpy-CONH-S-Tz-S-RGD)](CF3COO) [conjugate 1-RGD] | 325 | 26 ± 1 µM | 236 | – | 631 nm | 0.58 μs | 4.14 μs | 0.001 | 648 nm | 0.19 μs | – | >38 | > 50 µM | 0.26 μs | 648 nm | 0.33 μs | 632 nm | Amount of iridium per average cell [8, 15]: 0.34 fmol; Amount of iridium per average cell ([8]; − RGD): 0.70 fmol; Amount of iridium per average cell [9, 15]: 0.25 fmol; Amount of iridium per average cell ([9]; − RGD): 0.32 fmol; Amount of iridium per average cell [10, 15]: 0.030 fmol; Amount of iridium per average cell ([10]; − RGD): 0.032 fmol; Population of apoptotic cells [11]: 98.28%; Φem ([4]; CH3CN, 298 K): 0.003; Time to complete photodissociation of S,S-tetrazine moiety ([6]; steady-state irradiation at 450 nm, 298 K): 20 min; Cellular uptake efficiency after metabolic or endocytosis inhibitors ([12]; 2-deoxy-D-glucose and oligomycin, or NH4Cl or chloroquine): substantially reduced; Amount of intracellular iridium at low temperature vs 37 °C ([12]; 4 °C): significantly decreased; Internalisation after cation transporter inhibitor ([12]; tetraethylammonium chloride (1 mM) pretreatment): remained unaffected; Intracellular ROS (CM-H2DCFDA emission) ([13]; 450 nm 20 min vs dark): effective intracellular ROS generation; Mitochondrial membrane potential (rhodamine 123 emission) ([13]; after 450 nm 20 min vs dark): significantly diminished in intensity

More lines, in order of falling IC50 [1], values ahead:

Row | PI (IC50,dark/IC50,light) [1] | IC50 [1] | PI (IC50,dark/IC50,light) [2] | IC50 [2] | λem ([4]; CH3CN, 298 K) | τo ([4]; CH3CN, 298 K) | τo ([4]; EtOH/MeOH (4:1) glass, 77 K) | Φem [4, 14] | λem [4, 14] | τo [4, 14] | 1O2 quantum yield (ΦΔ) [5] | Substance | PI (IC50,dark/IC50,light) [3] | IC50 [3] | Emission lifetime τ after photoirradiation [6] | λem after photoirradiation [6] | Emission lifetime τ after incubation with BCN-OH [7] | λem after incubation with BCN-OH [7] | other results
3 | 138 | 11 ± 1 µM | 150 | 15 ± 1 µM | 631 nm | 0.60 μs | 4.38 μs | 0.002 | 650 nm | 0.18 μs | 0.60 | [Ir(pqe)2(bpy-CONH-S-Tz-S-Et)](PF6) [complex 2] | 133 | 12 ± 1 µM | 0.29 μs | 648 nm | 0.37 μs | 631 nm | –
4 | 103 | 4.1 ± 0.2 µM | 105 | 4.2 ± 0.1 µM | 631 nm | 0.67 μs | 4.23 μs | 0.02 | 648 nm | 0.34 μs | – | [Ir(pqe)2(bpy-CONH2)](PF6) [complex 4] | 100 | 5 ± 0.1 µM | – | – | – | – | –
5 | 135 | 2.7 ± 0.1 µM | 125 | 2.5 ± 0.1 µM | 634 nm | 0.69 μs | 4.79 μs | 0.02 | 648 nm | 0.35 μs | 0.81 | [Ir(pqe)2(bpy-CONH-SCN)](PF6) [complex 3] | 88 | 3.5 ± 0.2 µM | – | – | – | – | –
